Tested on: Fibroblast
Assay: Multiplex assay against human fibroblast
Format: toxicity, cell-based
Method in brief: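 Hoechst33342, BioTracker Green Microtubule Cytoskeleton Dye, MitoTracker Red and Annexin V Alexa Fluor 680 were added to live cells at seeding, and imaging on a CQ1 microscope at 37°C and 5% CO2 followed compound addition. Gating by CellPathfinder machine learning separated cells into Hoechst high-intensity objects or normal cells, then normal cells into healthy, pyknosed or fragmented nuclei, then pyknosed cells into mitotic or apoptotic. Per cents of healthy-nucleus cells are reported for the tubulin, mitochondrial-mass and membrane-permeability phenotypes.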

[1] = 12 h, 1 µM, compound concentration 1 uM, replicate 1
[2] = 12 h, 1 µM, compound concentration 1 uM, replicate 2
[3] = 12 h, 10 µM, compound concentration 10 uM, replicate 1
[4] = 12 h, 10 µM, compound concentration 10 uM, replicate 2
[5] = 24 h, 1 µM, compound concentration 1 uM, replicate 1
[6] = 24 h, 1 µM, compound concentration 1 uM, replicate 2
[7] = 24 h, 10 µM, compound concentration 10 uM, replicate 1
[8] = 24 h, 10 µM, compound concentration 10 uM, replicate 2
[9] = 48 h, 1 µM, compound concentration 1 uM, replicate 1
[10] = 48 h, 1 µM, compound concentration 1 uM, replicate 2
[11] = 48 h, 10 µM, compound concentration 10 uM, replicate 1
[12] = 48 h, 10 µM, compound concentration 10 uM, replicate 2

## O=C(O)c1cc2ccccc2c(Cc2c(O)c(C(=O)O)cc3ccccc23)c1O [PAMOIC ACID]
[1]
  Population Apoptotic (%): 54%
  Population Fragmented Nuclei (%): 10%
  Population Healthy Nuclei (%): 81%
  Population Hoechst High Intensity Objects (%): 2%
  Population Membrane Permeable-Phenotype (%): 0%
  Population Mitochondria Different-Phenotype (%): 2%
  Population Mitotic Cells (%): 45%
  Population Normal (%): 97%
  Population Pyknosed Nuclei (%): 7%
  Population Tubulin-Different-Phenotype (%): 20%
  Total Cell Count: 147
[2]
  Population Apoptotic (%): 32%
  Population Fragmented Nuclei (%): 23%
  Population Healthy Nuclei (%): 56%
  Population Hoechst High Intensity Objects (%): 6%
  Population Membrane Permeable-Phenotype (%): 6%
  Population Mitochondria Different-Phenotype (%): 8%
  Population Mitotic Cells (%): 67%
  Population Normal (%): 93%
  Population Pyknosed Nuclei (%): 19%
  Population Tubulin-Different-Phenotype (%): 34%
  Total Cell Count: 154
[3]
  Population Apoptotic (%): 40%
  Population Fragmented Nuclei (%): 7%
  Population Healthy Nuclei (%): 80%
  Population Hoechst High Intensity Objects (%): 4%
  Population Membrane Permeable-Phenotype (%): 1%
  Population Mitochondria Different-Phenotype (%): 5%
  Population Mitotic Cells (%): 60%
  Population Normal (%): 95%
  Population Pyknosed Nuclei (%): 11%
  Population Tubulin-Different-Phenotype (%): 23%
  Total Cell Count: 132
[4]
  Population Apoptotic (%): 37%
  Population Fragmented Nuclei (%): 24%
  Population Healthy Nuclei (%): 51%
  Population Membrane Permeable-Phenotype (%): 3%
  Population Mitochondria Different-Phenotype (%): 3%
  Population Mitotic Cells (%): 62%
  Population Pyknosed Nuclei (%): 24%
  Population Tubulin-Different-Phenotype (%): 51%
  Total Cell Count: 156
[5]
  Population Apoptotic (%): 33%
  Population Fragmented Nuclei (%): 10%
  Population Healthy Nuclei (%): 86%
  Population Hoechst High Intensity Objects (%): 3%
  Population Membrane Permeable-Phenotype (%): 0%
  Population Mitochondria Different-Phenotype (%): 2%
  Population Mitotic Cells (%): 66%
  Population Normal (%): 96%
  Population Pyknosed Nuclei (%): 4%
  Population Tubulin-Different-Phenotype (%): 17%
  Total Cell Count: 156
[6]
  Population Apoptotic (%): 32%
  Population Fragmented Nuclei (%): 23%
  Population Healthy Nuclei (%): 58%
  Population Hoechst High Intensity Objects (%): 6%
  Population Membrane Permeable-Phenotype (%): 9%
  Population Mitochondria Different-Phenotype (%): 11%
  Population Mitotic Cells (%): 68%
  Population Normal (%): 93%
  Population Pyknosed Nuclei (%): 18%
  Population Tubulin-Different-Phenotype (%): 39%
  Total Cell Count: 147
[7]
  Population Apoptotic (%): 50%
  Population Fragmented Nuclei (%): 8%
  Population Healthy Nuclei (%): 77%
  Population Hoechst High Intensity Objects (%): 2%
  Population Membrane Permeable-Phenotype (%): 1%
  Population Mitochondria Different-Phenotype (%): 1%
  Population Mitotic Cells (%): 50%
  Population Normal (%): 97%
  Population Pyknosed Nuclei (%): 13%
  Population Tubulin-Different-Phenotype (%): 20%
  Total Cell Count: 138
[8]
  Population Apoptotic (%): 40%
  Population Fragmented Nuclei (%): 34%
  Population Healthy Nuclei (%): 52%
  Population Hoechst High Intensity Objects (%): 5%
  Population Membrane Permeable-Phenotype (%): 3%
  Population Mitochondria Different-Phenotype (%): 5%
  Population Mitotic Cells (%): 59%
  Population Normal (%): 94%
  Population Tubulin-Different-Phenotype (%): 39%
  Total Cell Count: 170
[9]
  Population Apoptotic (%): 25%
  Population Fragmented Nuclei (%): 12%
  Population Healthy Nuclei (%): 79%
  Population Hoechst High Intensity Objects (%): 4%
  Population Membrane Permeable-Phenotype (%): 0%
  Population Mitochondria Different-Phenotype (%): 2%
  Population Mitotic Cells (%): 75%
  Population Normal (%): 95%
  Population Pyknosed Nuclei (%): 8%
  Population Tubulin-Different-Phenotype (%): 23%
  Total Cell Count: 155
[10]
  Population Apoptotic (%): 38%
  Population Fragmented Nuclei (%): 23%
  Population Healthy Nuclei (%): 58%
  Population Hoechst High Intensity Objects (%): 3%
  Population Membrane Permeable-Phenotype (%): 9%
  Population Mitochondria Different-Phenotype (%): 8%
  Population Mitotic Cells (%): 61%
  Population Normal (%): 96%
  Population Pyknosed Nuclei (%): 17%
  Population Tubulin-Different-Phenotype (%): 44%
  Total Cell Count: 152
[11]
  Population Apoptotic (%): 50%
  Population Fragmented Nuclei (%): 19%
  Population Healthy Nuclei (%): 72%
  Population Hoechst High Intensity Objects (%): 5%
  Population Membrane Permeable-Phenotype (%): 2%
  Population Mitochondria Different-Phenotype (%): 5%
  Population Mitotic Cells (%): 50%
  Population Normal (%): 94%
  Population Pyknosed Nuclei (%): 7%
  Population Tubulin-Different-Phenotype (%): 29%
  Total Cell Count: 136
[12]
  Population Apoptotic (%): 60%
  Population Fragmented Nuclei (%): 32%
  Population Healthy Nuclei (%): 60%
  Population Hoechst High Intensity Objects (%): 3%
  Population Membrane Permeable-Phenotype (%): 3%
  Population Mitochondria Different-Phenotype (%): 1%
  Population Mitotic Cells (%): 40%
  Population Normal (%): 96%
  Population Pyknosed Nuclei (%): 6%
  Population Tubulin-Different-Phenotype (%): 28%
  Total Cell Count: 156

Source: ChEMBL document CHEMBL5058577, “EUbOPEN Chemogenomics Library 2 (Multiplex)” (2022)
